According to ChEMBL document CHEMBL3286094, “Synthesis and biological evaluation of novel bisbenzimidazoles as Escherichia coli topoisomerase IA inhibitors and potential antibacterial agents” (J Med Chem, 2014):
≈ marks a conversion by molar mass, not a printed value.

Tests used:
[1] = Inhibition of Escherichia coli DNA topoisomerase-1A using supercoiled pHOT1 plasmid DNA as substrate assessed as inhibition of DNA relaxation after 30 mins by agarose gel electrophoresis
How it was run: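 Supercoiled plasmid DNA incubated with E. coli Topo IA in the presence of compound at […]. Relaxation products were resolved by electrophoresis on 1% agarose gel.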

[2] = system: Escherichia coli; assay: Antibacterial activity against Escherichia coli DH5[alpha] assessed as growth inhibition after 18 to 24 hrs by broth microdilution method; format: functional
[3] = system: Escherichia coli; assay: Antibacterial activity against Escherichia coli ATCC 25922 assessed as growth inhibition after 18 to 24 hrs by broth microdilution method; format: functional
[4] = system: Escherichia coli; assay: Bactericidal activity against Escherichia coli DH5[alpha] by agar plating method; format: functional
[5] = system: Escherichia coli; assay: Bactericidal activity against Escherichia coli ATCC 25922 by agar plating method; format: functional

SMILES	IC50 [1]	MIC50 [2]	MIC50 [3]	MIC90 [2]	MIC90 [3]	MBC [4]	MBC [5]
CCOc1ccc(-c2nc3ccc(-c4nc5ccc(N6CCN(CCNC(=O)C(F)(F)F)CC6)cc5[nH]4)cc3[nH]2)cc1	50.8 µM	16 µg/mL (≈ 27.7 µM)	10.4 µg/mL (≈ 18 µM)	22.5 µg/mL (≈ 39 µM)	20.8 µg/mL (≈ 36 µM)	32 µg/mL (≈ 55.4 µM)	32 µg/mL (≈ 55.4 µM)
Oc1ccc(-c2nc3ccc(-c4nc5ccc(N6CCN(c7ncccn7)CC6)cc5[nH]4)cc3[nH]2)cc1	> 50 µM	> 128 µg/mL	> 128 µg/mL	–	–	–	–
Oc1ccc(-c2nc3ccc(-c4nc5ccc(N6CCN(c7ccncc7)CC6)cc5[nH]4)cc3[nH]2)cc1	> 50 µM	> 128 µg/mL	> 128 µg/mL	–	–	–	–
O=C(NCCN1CCN(c2ccc3nc(-c4ccc5nc(-c6ccc(O)cc6)[nH]c5c4)[nH]c3c2)CC1)C(F)(F)F	45.8 µM	> 128 µg/mL	> 128 µg/mL	–	–	–	–
CCCN1CCN(c2ccc3nc(-c4ccc5nc(-c6ccc(O)cc6)[nH]c5c4)[nH]c3c2)CC1	20.8 µM	> 128 µg/mL	> 128 µg/mL	–	–	–	–
Oc1ccc(-c2nc3ccc(-c4nc5ccc(N6CCN(c7ccc(F)cc7)CC6)cc5[nH]4)cc3[nH]2)cc1	20.3 µM	> 128 µg/mL	> 128 µg/mL	–	–	–	–
N#Cc1ccccc1N1CCN(c2ccc3nc(-c4ccc5nc(-c6ccc(O)cc6)[nH]c5c4)[nH]c3c2)CC1	20.4 µM	> 128 µg/mL	> 128 µg/mL	–	–	–	–
CCOc1ccc(-c2nc3ccc(-c4nc5ccc(N6CCN(c7ccncc7)CC6)cc5[nH]4)cc3[nH]2)cc1	> 50 µM	> 128 µg/mL	> 128 µg/mL	–	–	–	–
COc1ccc(-c2nc3ccc(-c4nc5ccc(N6CCN(c7ccc(F)cc7)CC6)cc5[nH]4)cc3[nH]2)cc1OC	> 50 µM	> 128 µg/mL	> 128 µg/mL	–	–	–	–
Oc1ccc(-c2nc3ccc(-c4nc5ccc(N6CCN(c7ccccc7)CC6)cc5[nH]4)cc3[nH]2)cc1	60.3 µM	> 128 µg/mL	> 128 µg/mL	–	–	–	–

Second part, led by results:

IC50 [1]	MIC50 [2]	MIC50 [3]	MIC90 [2]	MIC90 [3]	SMILES	MBC [4]	MBC [5]
3.76 µM	> 128 µg/mL	> 128 µg/mL	–	–	COc1ccc(-c2nc3ccc(-c4nc5ccc(N6CCN(c7ccccc7C#N)CC6)cc5[nH]4)cc3[nH]2)cc1OC	–	–
4.7 µM	128 µg/mL (≈ 255 µM)	> 128 µg/mL	–	–	Nc1ccc(N2CCN(c3ccc4nc(-c5ccc6nc(-c7ccc(O)cc7)[nH]c6c5)[nH]c4c3)CC2)cc1	–	–
3 µM	128 µg/mL (≈ 244 µM)	128 µg/mL (≈ 244 µM)	–	–	COc1ccc(-c2nc3ccc(-c4nc5ccc(N6CCN(CCN(C)C)CC6)cc5[nH]4)cc3[nH]2)cc1OC	–	–
5.8 µM	64 µg/mL (≈ 146 µM)	> 128 µg/mL	121 µg/mL (≈ 276 µM)	–	CCN1CCN(c2ccc3nc(-c4ccc5nc(-c6ccc(O)cc6)[nH]c5c4)[nH]c3c2)CC1	128 µg/mL (≈ 292 µM)	–
8 µM	64 µg/mL (≈ 133 µM)	> 128 µg/mL	–	–	CN(C)CCN1CCN(c2ccc3nc(-c4ccc5nc(-c6ccc(O)cc6)[nH]c5c4)[nH]c3c2)CC1	–	–
20.3 µM	> 128 µg/mL	> 128 µg/mL	–	–	COc1ccc(-c2nc3ccc(-c4nc5ccc(N6CCN(c7ccc(N)cc7)CC6)cc5[nH]4)cc3[nH]2)cc1OC	–	–
12.3 µM	–	16 µg/mL (≈ 33.2 µM)	–	14.8 µg/mL (≈ 30.7 µM)	CCN1CCN(c2ccc3nc(-c4ccc5nc(-c6ccc(OC)c(OC)c6)[nH]c5c4)[nH]c3c2)CC1	16 µg/mL (≈ 33.2 µM)	32 µg/mL (≈ 66.3 µM)
3.8 µM	> 128 µg/mL	> 128 µg/mL	–	–	COc1ccc(-c2nc3ccc(-c4nc5ccc(N6CCN(c7ccccc7)CC6)cc5[nH]4)cc3[nH]2)cc1OC	–	–
